Experimental data as given in ChEMBL document CHEMBL1949512, “RO4383596, an orally active KDR, FGFR, and PDGFR inhibitor: synthesis and biological evaluation” (Bioorg Med Chem, 2005).

Legend:
[1] = target: Fibroblast growth factor receptor (Homo sapiens, UniProt P22607+P11362+P22455+P21802); assay: Inhibition of human recombinant GST-tagged intracellular domain of FGFR using biotin-EEEEYFELV as substrate by HTRF assay
[2] = target: T1, Vascular endothelial growth factor receptor 2 (Homo sapiens, UniProt P35968); assay: Inhibition of human recombinant EE-tagged intracellular domain of KDR using biotin-EEEEYFELVAKKKK as substrate by HTRF assay
[3] = target: Platelet-derived growth factor receptor (Homo sapiens, UniProt P09619+P16234); assay: Inhibition of human recombinant His-tagged intracellular domain of PDGFR using biotin-EEEEYFELV as substrate by HTRF assay
[4] = target: Epidermal growth factor receptor (Homo sapiens, UniProt P00533); assay: Inhibition of human recombinant His-tagged intracellular domain of EGFR using biotin-EEEEYFELV as substrate by HTRF assay
[5] = target: T1, Vascular endothelial growth factor receptor 2; assay: Inhibition of KDR in HUVEC assessed as AKT phosphorylation by Western blot analysis
Outline: (§1)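 HUVECs at passages 2–4 were grown to 70% confluency and serum-starved 18 h in EBM-2 with 1.0% HI-FBS. Compound was added 1 h before 50 ng/mL rhVEGF. Cells were lysed on ice 5 min after stimulation and lysates immunoblotted, with actin used to normalize loading.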

[6] = target: T1, Vascular endothelial growth factor receptor 2; assay: Inhibition of KDR in HUVEC assessed as ERK1/2 phosphorylation by Western blot analysis; outline: as §1
[7] = target: T1, Vascular endothelial growth factor receptor 2; assay: Inhibition of KDR autophosphorylation in HUVEC by Western blot analysis; outline: as §1

T1 sequence (P35968 whole entry, the tested form may be a part): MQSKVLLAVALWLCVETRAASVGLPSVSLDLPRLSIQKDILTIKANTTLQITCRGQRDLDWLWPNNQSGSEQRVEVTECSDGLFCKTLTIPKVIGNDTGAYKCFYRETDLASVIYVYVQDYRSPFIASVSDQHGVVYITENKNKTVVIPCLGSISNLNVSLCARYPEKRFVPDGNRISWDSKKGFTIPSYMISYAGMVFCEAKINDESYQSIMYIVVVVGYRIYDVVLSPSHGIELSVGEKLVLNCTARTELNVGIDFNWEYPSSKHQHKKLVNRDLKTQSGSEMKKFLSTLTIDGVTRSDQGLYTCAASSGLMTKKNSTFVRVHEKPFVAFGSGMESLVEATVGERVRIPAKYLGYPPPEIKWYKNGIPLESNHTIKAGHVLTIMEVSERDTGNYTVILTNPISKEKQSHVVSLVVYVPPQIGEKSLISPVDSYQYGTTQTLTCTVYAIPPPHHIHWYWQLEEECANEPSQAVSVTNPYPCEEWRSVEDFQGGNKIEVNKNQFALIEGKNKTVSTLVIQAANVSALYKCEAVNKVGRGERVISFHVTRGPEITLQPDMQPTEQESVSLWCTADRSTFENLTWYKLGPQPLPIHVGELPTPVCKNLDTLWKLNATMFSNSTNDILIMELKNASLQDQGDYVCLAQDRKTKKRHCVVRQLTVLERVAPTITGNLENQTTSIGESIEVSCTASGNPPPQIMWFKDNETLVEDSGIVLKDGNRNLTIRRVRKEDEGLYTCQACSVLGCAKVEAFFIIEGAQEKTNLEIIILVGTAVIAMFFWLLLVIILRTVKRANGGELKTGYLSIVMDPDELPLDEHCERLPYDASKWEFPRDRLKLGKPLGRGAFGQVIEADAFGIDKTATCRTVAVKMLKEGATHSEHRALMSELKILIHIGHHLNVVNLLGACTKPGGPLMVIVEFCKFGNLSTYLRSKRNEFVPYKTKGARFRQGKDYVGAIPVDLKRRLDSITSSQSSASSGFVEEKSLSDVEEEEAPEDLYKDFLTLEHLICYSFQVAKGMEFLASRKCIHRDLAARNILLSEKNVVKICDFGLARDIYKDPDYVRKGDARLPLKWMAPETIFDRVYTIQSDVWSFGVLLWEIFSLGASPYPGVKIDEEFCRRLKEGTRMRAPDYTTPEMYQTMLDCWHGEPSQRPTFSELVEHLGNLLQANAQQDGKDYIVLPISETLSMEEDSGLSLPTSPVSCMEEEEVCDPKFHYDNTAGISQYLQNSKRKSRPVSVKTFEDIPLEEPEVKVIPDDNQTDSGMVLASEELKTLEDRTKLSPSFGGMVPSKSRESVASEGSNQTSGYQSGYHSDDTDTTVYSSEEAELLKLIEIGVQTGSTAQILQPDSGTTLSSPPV
Chain of Epidermal growth factor receptor (P00533 whole entry, the tested form may be a part): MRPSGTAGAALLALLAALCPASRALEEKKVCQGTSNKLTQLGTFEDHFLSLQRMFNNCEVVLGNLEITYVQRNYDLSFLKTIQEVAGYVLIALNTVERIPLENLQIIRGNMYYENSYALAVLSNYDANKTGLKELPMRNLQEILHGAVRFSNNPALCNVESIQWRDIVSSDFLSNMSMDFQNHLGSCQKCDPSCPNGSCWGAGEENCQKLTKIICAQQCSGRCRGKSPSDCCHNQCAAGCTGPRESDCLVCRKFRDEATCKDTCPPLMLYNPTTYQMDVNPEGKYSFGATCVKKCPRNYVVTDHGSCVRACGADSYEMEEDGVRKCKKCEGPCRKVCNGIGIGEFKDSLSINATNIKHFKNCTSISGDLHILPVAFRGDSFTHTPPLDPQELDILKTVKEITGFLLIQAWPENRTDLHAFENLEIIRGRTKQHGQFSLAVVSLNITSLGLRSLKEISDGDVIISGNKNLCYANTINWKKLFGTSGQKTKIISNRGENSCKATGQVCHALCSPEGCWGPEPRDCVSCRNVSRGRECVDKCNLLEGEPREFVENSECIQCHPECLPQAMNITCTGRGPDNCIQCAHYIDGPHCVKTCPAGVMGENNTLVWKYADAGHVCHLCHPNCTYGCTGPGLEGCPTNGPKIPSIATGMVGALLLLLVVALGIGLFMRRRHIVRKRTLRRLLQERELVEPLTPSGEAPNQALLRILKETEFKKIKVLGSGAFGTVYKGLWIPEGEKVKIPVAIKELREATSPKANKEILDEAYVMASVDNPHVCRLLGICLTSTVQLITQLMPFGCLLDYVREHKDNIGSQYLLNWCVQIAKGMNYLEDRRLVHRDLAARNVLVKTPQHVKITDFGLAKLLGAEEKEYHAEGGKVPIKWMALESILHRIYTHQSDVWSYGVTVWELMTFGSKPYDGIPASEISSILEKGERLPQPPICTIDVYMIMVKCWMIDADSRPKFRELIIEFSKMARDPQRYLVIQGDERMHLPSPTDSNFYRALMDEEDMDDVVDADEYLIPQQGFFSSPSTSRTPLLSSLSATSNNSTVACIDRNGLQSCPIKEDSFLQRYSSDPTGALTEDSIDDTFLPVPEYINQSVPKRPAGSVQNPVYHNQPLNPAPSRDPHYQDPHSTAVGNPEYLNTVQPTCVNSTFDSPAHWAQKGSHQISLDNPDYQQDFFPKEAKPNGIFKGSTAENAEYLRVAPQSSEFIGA

Row | IC50 [1] [nM] | IC50 [2] [nM] | IC50 [3] [nM] | IC50 [4] [nM] | inhibition [5] | inhibition [6] | inhibition [7] | Compound
1 | 35 | 12 | 28 | 239 |  |  |  | COc1ccc(N2Cc3cnc(Nc4ccccc4)nc3N([C@@H]3CC[C@@H](O)C3)C2=O)cc1
2 | 37 | 15 | 33 | 365 |  |  |  | COc1ccc(N2Cc3cnc(Nc4ccccc4)nc3N([C@H]3CC[C@H](O)C3)C2=O)cc1
3 |  |  |  |  | Dose-dependent effect | Dose-dependent effect | Dose-dependent effect | COc1ccc(N2Cc3cnc(Nc4ccccc4)nc3N([C@@H]3CC[C@@H](O)C3)C2=O)cc1 (racemic)
